40 compounds from PMC8103808 (Journal of medicinal chemistry, 2020) can be followed below.

Assay [1] has as its target T1, PDIA1 (Homo sapiens, UniProt P07237). Briefly: PDI reductase assay. In kind it is biochemical.
In a further assay the test system is U−87 MG cells. Briefly: MTT growth inhibition assay in U-87 MG cells. Type of assay: cell-based. As to conditions: Homo sapiens, read-out: MTT (% inhibition at 30 μM). The procedure, abridged:
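Cells were grown at 37 °C, 5% CO₂ in 10% FBS medium: DMEM for U-87 MG, RPMI-1640 for A-172. Duplicate wells of 3000–5000 cells were attached overnight, then exposed to 30 μM test compound for 72 h. MTT (3 mg/mL) was added for 4 h at 37 °C and formazan dissolved in DMSO before reading A570. Inhibition (%) = [1−(At−Ab)/(Ac−Ab)]×100.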
Background: Formazan colour is commonly taken as a measure of viable cells.

Assay [2] concerns the target T2, PDI (Homo sapiens, UniProt P07237). Briefly: Reversibility. In kind it is biochemical. The note with it: compound concentrations 10 times that of the protein.
In assay [3] the target is T2, PDI. Briefly: Protein mass spectrometry. Type of assay: binding. As to conditions: 10 μM PDI, 100 μM DTT, 100 μM compound. The procedure, abridged:
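Recombinant human PDI (10 μM) was incubated with 100 μM test compound and 100 μM DTT for 30 min before injection for Q-TOF intact-protein mass spectrometry to detect covalent adducts.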

Assay [4] concerns the target T2, PDI. Briefly: kinact/KI determination in PDI reductase assay with reduced PDI. In kind it is biochemical.
Assay [5] addresses T1, PDIA1. Briefly: Glutathione competition in PDI reductase assay. Type of assay: biochemical. The note with it: 5 mM GSH.
Assay [6] addresses T2, PDI. Briefly: Thermal shift assay. In kind it is binding. The note with it: oxidized PDI; 100 μM compound.

The inhibition is the share of the control response that was lost under treatment. Broadly, the kinact/KI is the second-order rate constant of inactivation.

T1 sequence (P07237 18-508): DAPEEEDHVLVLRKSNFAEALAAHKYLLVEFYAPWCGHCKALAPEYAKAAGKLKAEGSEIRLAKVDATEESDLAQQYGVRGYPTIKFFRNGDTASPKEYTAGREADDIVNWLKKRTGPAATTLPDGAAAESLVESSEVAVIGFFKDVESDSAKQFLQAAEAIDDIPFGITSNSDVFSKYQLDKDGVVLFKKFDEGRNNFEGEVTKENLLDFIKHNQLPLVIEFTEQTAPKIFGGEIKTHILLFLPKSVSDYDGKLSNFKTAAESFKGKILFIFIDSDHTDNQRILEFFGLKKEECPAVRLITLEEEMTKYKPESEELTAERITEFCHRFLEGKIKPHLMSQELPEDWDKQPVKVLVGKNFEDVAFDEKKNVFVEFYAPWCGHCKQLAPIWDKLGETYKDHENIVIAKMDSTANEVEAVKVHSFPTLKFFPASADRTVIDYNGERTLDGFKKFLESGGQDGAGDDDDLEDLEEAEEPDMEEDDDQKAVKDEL
T2 sequence (P07237 18-508): as above

Turning to `COc1cccc(C(c2ccc3cccnc3c2O)N2CCOCC2)c1OC` (stereo not drawn) [5a, 7-((2,3-Dimethoxyphenyl)(morpholino)methyl)quinolin-8-ol], the “PDI inhibition in the PDI reductase assay (in words)” value at PDIA1 [1] is on record as “submicromolar IC50 values”.
Regarding `Oc1c(C(c2ccc(F)cc2)N2CCCCC2)ccc2cccnc12` (stereo not drawn) [5b, 7-((4-Fluorophenyl)(piperidin-1-yl)methyl)quinolin-8-ol], at PDIA1 [1], the “PDI inhibition in the PDI reductase assay (in words)” value is given as “submicromolar IC50 values”.
Turning to `Oc1c(C(c2ccc(F)cc2)N2CCCCC2)ccc2cncnc12` (stereo not drawn) [5c, 7-((4-Fluorophenyl)(piperidin-1-yl)methyl)quinazolin-8-ol], the inhibition at 30 µM in the assay on U−87 MG cells was found to be 32%.
On the same count and under the same terms, the same measure for `Oc1c(C(c2ccc(F)cc2)N2CCCCC2)ccc2nccnc12` (stereo not drawn) [5e, 6-((4-Fluorophenyl)(piperidin-1-yl)methyl)quinoxalin-5-ol]: 0%; for `Oc1c(C(c2ccc(F)cc2)N2CCCCC2)ccc2scnc12` (stereo not drawn) [5f, 5-((4-Fluorophenyl)(piperidin-1-yl)methyl)benzo[d]thiazol-4-ol]: 0%.
On the same count and under the same terms, the value for `Oc1c(C(c2ccc(F)cc2)N2CCCCC2)ccc2ccoc12` (stereo not drawn) [5g, 6-((4-Fluorophenyl)(piperidin-1-yl)methyl)benzofuran-7-ol] was 0%.
Same read-out and setting: the value for `Oc1c(C(c2ccc(F)cc2)N2CCCCC2)ccc2c1OCCO2` (stereo not drawn) [5h, 6-((4-Fluorophenyl)(piperidin-1-yl)methyl)-2,3-dihydrobenzo[b][1,4]dioxin-5-ol] was 0%; that for `Oc1c(C(c2ccc(F)cc2)N2CCCCC2)ccc2c1OCO2` (stereo not drawn) [5i, 5-((4-Fluorophenyl)(piperidin-1-yl)methyl)benzo[d][1,3]dioxol-4-ol] was 0%; that for `Oc1c(C(c2ccc(F)cc2)N2CCCCC2)ccc2cnccc12` (stereo not drawn) [5j, 6-((4-Fluorophenyl)(piperidin-1-yl)methyl)isoquinolin-5-ol] was 0%.
For the compound `Oc1c(C(c2ccc(F)cc2)N2CCCCC2)ccc2c1CCC2` (stereo not drawn) [5k, 5-((4-Fluorophenyl)(piperidin-1-yl)methyl)-2,3-dihydro-1H-inden-4-ol], the “PDI inhibition in the PDI reductase assay (in words)” value at PDIA1 [1] is listed as “complete loss of the potency”.
Turning to `CN(C)c1cccc(C(c2ccc(F)cc2)N2CCCCC2)c1O` (stereo not drawn) [5l, 2-(Dimethylamino)-6-((4-fluorophenyl)(piperidin-1-yl)methyl)phenol], on PDIA1 [1], the “PDI inhibition in the PDI reductase assay (in words)” value is reported as “lost activity”. The inhibition at 30 µM in the assay with U−87 MG cells is 0%.
Take `CC(=O)c1cc2ccc(C(c3ccc(F)cc3)N3CCCCC3)c(O)c2o1` (stereo not drawn) [5m, 1-(6-((4-Fluorophenyl)(piperidin-1-yl)methyl)-7-hydroxybenzofuran-2-yl)ethanone]: in the assay with U−87 MG cells, the inhibition at 30 µM was 0%.
Take `Oc1cc(F)ccc1C(c1ccc2ccoc2c1O)N1CCCCC1` (stereo not drawn) [5n, 6-((4-Fluoro-2-hydroxyphenyl)(piperidin-1-yl)methyl)benzofuran-7-ol]: in the assay with U−87 MG cells, the inhibition at 30 µM was 0%.
Same read-out and setting: the value for `Oc1c(C(c2ccc3c(c2)CCC3)N2CCCCC2)ccc2ccoc12` (stereo not drawn) [5o, 6-((2,3-Dihydro-1H-inden-5-yl)(piperidin-1-yl)methyl)benzofuran-7-ol] was 5%; that for `Oc1c(C(c2ccc3c(c2)OC(F)(F)O3)N2CCCCC2)ccc2ccoc12` (stereo not drawn) [5q, 6-((2,2-Difluorobenzo[d][1,3]dioxol-5-yl)(piperidin-1-yl)methyl)benzofuran-7-ol] was 9%; that for `Oc1c(C(c2ccc(C(F)(F)F)cc2)N2CCCCC2)ccc2ccoc12` (stereo not drawn) [5r, 6-(Piperidin-1-yl(4-(trifluoromethyl)phenyl)methyl)benzofuran-7-ol] was 5%.
As for `COc1cccc(C(c2cc3c(cc2O)OCO3)N2CCOCC2)c1OC` (stereo not drawn) [6a, 6-((2,3-Dimethoxyphenyl)(morpholino)methyl)benzo[d][1,3]dioxol-5-ol], the “PDI activity recovery after dilution” value at PDI [2] was “too active at this ratio”. Further, at PDI [3], the “covalent binding to PDI by mass spectrometry” value is given as “bound reduced PDI at three sites”.
Take `Oc1cc2c(cc1C(c1ccc(F)cc1)N1CCCCC1)OCCO2` (stereo not drawn) [6c, 7-((4-Fluorophenyl)(piperidin-1-yl)methyl)-2,3-dihydrobenzo[b][1,4]dioxin-6-ol]: the inhibition at 30 µM in the assay on U−87 MG cells was 1%.
`Oc1cc2c(cc1C(c1ccc(F)cc1)N1CCCCC1)NCC2` (stereo not drawn) [6d, 6-((4-Fluorophenyl)(piperidin-1-yl)methyl)indolin-5-ol]: the “PDI inhibition in the PDI reductase assay (in words)” value on PDIA1 [1] is “moderate loss of activity”. Also, in the assay with U−87 MG cells, the inhibition at 30 µM came to 0%.
With `COc1cccc(C(c2cc3c(cc2O)OC(F)(F)O3)N2CCOCC2)c1OC` (stereo not drawn) [6e, 6-((2,3-Dimethoxyphenyl)(morpholino)methyl)-2,2-difluorobenzo[d][1,3]dioxol-5-ol], the inhibition at 30 µM in the assay with U−87 MG cells came out at 40%.
For the compound `Oc1cc2c(cc1C(c1ccc(F)cc1)N1CCCCC1)CCCC2` (stereo not drawn) [6g, 3-((4-Fluorophenyl)(piperidin-1-yl)methyl)-5,6,7,8-tetrahydronaphthalen-2-ol], the “PDI inhibition in the PDI reductase assay (in words)” value on PDIA1 [1] is given as “completely lost activity”. Further, in the assay with U−87 MG cells, the inhibition at 30 µM came to 0%.
Take `Oc1ccc2ncccc2c1C(c1ccc(F)cc1)N1CCCCC1` (stereo not drawn) [7a, 5-((4-Fluorophenyl)(piperidin-1-yl)methyl)quinolin-6-ol]: in the assay with U−87 MG cells, the inhibition at 30 µM stood at 10%.
On the same count and under the same terms, the value for `Oc1ccc2scnc2c1C(c1ccc(F)cc1)N1CCCCC1` (stereo not drawn) [7b, 4-((4-Fluorophenyl)(piperidin-1-yl)methyl)benzo[d]thiazol-5-ol] was 1%; that for `Oc1ccc2nccnc2c1C(c1ccc(F)cc1)N1CCCCC1` (stereo not drawn) [7c, 5-((4-Fluorophenyl)(piperidin-1-yl)methyl)quinoxalin-6-ol] was 0%.
Still for that read-out and setting: the value for `Oc1ccc2ccncc2c1C(c1ccc(F)cc1)N1CCCCC1` (stereo not drawn) [7d, 8-((4-Fluorophenyl)(piperidin-1-yl)methyl)isoquinolin-7-ol] was 0%; that for `Oc1ccc2cnccc2c1C(c1ccc(F)cc1)N1CCCCC1` (stereo not drawn) [7e, 5-((4-Fluorophenyl)(piperidin-1-yl)methyl)isoquinolin-6-ol] was 0%.
Still for that read-out and setting: the same measure for `Oc1ccc2[nH]ccc2c1C(c1ccc(F)cc1)N1CCCCC1` (stereo not drawn) [7f, 4-((4-Fluorophenyl)(piperidin-1-yl)methyl)-1H-indol-5-ol]: 0%.
Take `Oc1ccc2[nH]ncc2c1C(c1ccc(F)cc1)N1CCCCC1` (stereo not drawn) [7g, 4-((4-Fluorophenyl)(piperidin-1-yl)methyl)-1H-indazol-5-ol]: the inhibition at 30 µM in the assay on U−87 MG cells amounted to 87%.
As to `Oc1ccc2[nH]ncc2c1C(c1ccc(C(F)(F)F)cc1)N1CCCCC1` (stereo not drawn) [7h, 4-(Piperidin-1-yl(4-(trifluoromethyl)phenyl)methyl)-1H-indazol-5-ol], in the assay with U−87 MG cells, the inhibition at 30 µM worked out at 0%.
Still for that read-out and setting: the value for `O=[N+]([O-])c1ccc(C(c2c(O)ccc3[nH]ncc23)N2CCCCC2)cc1` (stereo not drawn) [7i, 4-((4-Nitrophenyl)(piperidin-1-yl)methyl)-1H-indazol-5-ol] was 0%.
On the same count and under the same terms, the same measure for `Oc1ccc2[nH]ncc2c1C(c1ccc(-c2nccs2)cc1)N1CCCCC1` (stereo not drawn) [7j, 4-(Piperidin-1-yl(4-(thiazol-2-yl)phenyl)methyl)-1H-indazol-5-ol]: 0%; for `Oc1ccc2[nH]ncc2c1C(c1ccc(-n2cccc2)cc1)N1CCCCC1` (stereo not drawn) [7k, 4-((4-(1H-Pyrrol-1-yl)phenyl)(piperidin-1-yl)methyl)-1H-indazol-5-ol]: 0%.
On the same count and under the same terms, the value for `Oc1ccc2[nH]ncc2c1C(c1ccc(-c2cncnc2)cc1)N1CCCCC1` (stereo not drawn) [7l, 4-(Piperidin-1-yl(4-(pyrimidin-5-yl)phenyl)methyl)-1H-indazol-5-ol] was 0%.
For `COC(=O)C1(C)c2[nH]c3ccccc3c2CCN1C(=O)CCl` (stereo not drawn) [16F16], the second-order inactivation constant (kinact/KI) at PDI [4] turned out to be 170 M⁻¹ s⁻¹.
For `N#Cc1cccc(/C=C/C(=O)c2ccc(O)cc2)c1` [BAP2, reference compound], the “PDI inhibition in the presence of competing glutathione” value at PDIA1 [5] was “remained active”.
As for `C#CC(=O)N(c1ccc(OC)cc1OC)C(C(=O)NCC(=O)OCC)c1cccs1` (stereo not drawn) [PACMA31, reference compound], at PDI [6], the “stabilization of PDI to thermal degradation” value is “did not stabilize PDI to thermal degradation”. Moreover, the kinact/KI at PDI [4] is 200 M⁻¹ s⁻¹.
Take `COc1c(C(c2ccc(F)cc2)N2CCCCC2)ccc2ccoc12` (stereo not drawn) [compound 8, 1-((4-Fluorophenyl)(7-methoxybenzofuran-6-yl)methyl)piperidine]: the “PDI inhibition in the PDI reductase assay (in words)” value at PDIA1 [1] is listed as “lost activity”.
Same read-out and setting: the same measure for `Oc1cc2c(cc1C(c1ccccc1)C1CCCCC1)OCO2` (stereo not drawn) [compound 13, 6-(Cyclohexyl(phenyl)methyl)benzo[d][1,3]dioxol-5-ol]: “abolished its PDI inhibition”.
`CN(C)c1ccc(C(Nc2ncccn2)c2cc3c(cc2O)OCO3)cc1` (stereo not drawn) [compound 14, 6-((4-(Dimethylamino)phenyl)(pyrimidin-2-ylamino)methyl)benzo[d][1,3]dioxol-5-ol]: on PDIA1 [5], the “PDI inhibition in the presence of competing glutathione” value is recorded as “maintained potency”.
Same read-out and setting: the value for `O=c1c(O[C@@H]2O[C@H](CO)[C@@H](O)[C@H](O)[C@H]2O)c(-c2ccc(O)c(O)c2)oc2cc(O)cc(O)c12` [isoquercetin, reference compound] was “remained active”.
